Results as given in ChEMBL document CHEMBL4699436, “Scaffold diversity for enhanced activity of glycosylated inhibitors of fungal adhesion” (RSC Med Chem, 2020).

Tests used:
Candida albicans [1] = assay: Anti-adherence activity against Candida albicans serotype B assessed as fungal adhesion to human BECs at 138 uM co-incubated for 90 mins with yeast cells and BECs by crystal violet staning based microscopic method relative to control; assay type: functional; details: 1.5 h
Summary of the method: (§1)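 Yeast (C. albicans MEN, stationary phase, washed, 1 × 10^8 per mL in PBS) were co-incubated with volunteer BECs at 50:1, with compound present, in 2 mL at 30 °C and 200 rpm for 90 min. Unattached yeast were removed on a 30 μm membrane with two PBS washes. Cells were heat-fixed and stained with crystal violet, and adherent yeast on 200 BECs were counted microscopically. PBS control. Three independent occasions; mean ± SEM.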

Candida albicans [2] = assay: Anti-adherence activity against Candida albicans serotype B assessed as displacement of adhered yeast cells on BECs at 138 uM incubated for 90 mins after preincubation of yeast cells with BECs by crystal violet staning based microscopic method relative to PBS control after second filtration; assay type: functional, organism-based
Summary of the method: (§2)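 C. albicans MEN (serotype B, corneal clinical isolate) was grown overnight to stationary phase in YEPD at 30 °C and 200 rpm, washed, and resuspended in PBS at 1 × 10^8 cells per mL. Buccal epithelial cells were scraped from healthy volunteers, washed, and held at 5 × 10^5 per mL. Yeast and BECs (50:1) were co-incubated first. The BECs with adherent yeast were collected on a 30 μm polycarbonate membrane, then re-incubated with compound for 90 min. Yeast on 200 BECs were counted after crystal violet staining. Control 1 was PBS. Control 2 was the PBS-treated count after the second filtration, to account for physical detachment. Three independent occasions; mean ± SEM.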

Candida albicans [3] = assay: Anti-adherence activity against Candida albicans serotype B assessed as fungal adhesion to human BECs at 13.8 mM co- incubated for 90 mins with yeast cells and BECs by crystal violet staning based microscopic method relative to control; assay type: functional; details: 1.5 h; summary of the method: as §1
Candida albicans [4] = assay: (§3) Anti-adherence activity against Candida albicans serotype B assessed as reduction in fungal adhesion to human BECs at 13.8 mM preincubated with yeast cells for 90 mins followed by twice washout with PBS followed by BECs addition by crystal violet staning based microscopic method relative to control; assay type: functional; details: 1.5 h
Summary of the method: (§4)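 Pre-treatment (exclusion) format. Stationary-phase C. albicans MEN in PBS were incubated with compound for 90 min, washed twice with PBS, and resuspended in 1 mL PBS. They were then mixed 50:1 with volunteer BECs for 90 min at 30 °C and 200 rpm. After 30 μm membrane filtration and crystal violet staining, yeast attached to 200 BECs were counted. PBS control. Three independent occasions; mean ± SEM.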

Candida albicans [5] = assay: Anti-adherence activity against Candida albicans serotype B assessed as fungal adhesion to human BECs at 1.38 mM co-incubated for 90 mins with yeast cells and BECs by crystal violet staning based microscopic method relative to control; assay type: functional; details: 1.5 h; summary of the method: as §1
[6] = Toxicity against Candid albicans serotype B assessed as reduction in fungal growth at 0.0133 to 3.4 mM; details: candida albicans, 3400 µM; dose 0.0133-3.4 mM
Candida albicans [7] = assay: Anti-adherence activity against Candida albicans serotype B assessed as displacement of adhered yeast cells on human BECs at 138 uM incubated for 90 mins after preincubation of yeast cells with BECs by crystal violet staning based microscopic method relative to PBS control; assay type: functional, organism-based; summary of the method: as §2
Candida albicans [8] = assay: as §3, with “0.138 to 1.38” for “13.8”; assay type: functional; details: dose mM 0.138-1.38, 1.5 h; summary of the method: as §4
Candida albicans [9] = assay: Anti-adherence activity against Candida albicans serotype B assessed as displacement of adhered yeast cells on BECs at 13.8 mM incubated for 90 mins after preincubation of yeast cells with BECs by crystal violet staning based microscopic method relative to PBS control after second filtration; assay type: functional, organism-based; summary of the method: as §2
Candida albicans [10] = assay: Anti-adherence activity against Candida albicans serotype B assessed as displacement of adhered yeast cells on BECs at 13.8 mM incubated for 90 mins after preincubation of yeast cells with BECs by crystal violet staning based microscopic method relative to PBS control; assay type: functional, organism-based; summary of the method: as §2
Candida albicans [11] = assay: Anti-adherence activity against Candida albicans serotype B assessed as reduction in yeast adhesion to human BECs at 13.8 mM preincubated for 90 mins with BECs followed by twice washout with PBS followed by yeast cells addition by crystal violet staning based microscopic method relative to control; assay type: functional; details: 1.5 h
Summary of the method: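 Reverse exclusion format. Buccal epithelial cells were pre-treated with compound at 13.8 mM before exposure to the yeast (C. albicans MEN, stationary phase, in PBS). Adherence was measured by membrane filtration, crystal violet staining, and microscopic counting of yeast on 200 BECs. Three independent occasions; mean ± SEM.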

| SMILES | Activity (Candida albicans [1]) | inhibition (Candida albicans [2]) | Fungal adhesion relative to control (Candida albicans [3]) | inhibition at 13800 µM (Candida albicans [4]) | Activity (Candida albicans [5]) | Activity [6] | inhibition (Candida albicans [7]) | inhibition (INH) (Candida albicans [8]) | inhibition (Candida albicans [9]) | inhibition (Candida albicans [10]) | inhibition at 13800 µM (Candida albicans [11]) |
| --- | --- | --- | --- | --- | --- | --- | --- | --- | --- | --- | --- |
| O=C(NCc1cn([C@@H]2O[C@H](CO)[C@H](O)[C@H](O)[C@H]2O)nn1)c1ccc(C(=O)NCc2cn([C@@H]3O[C@H](CO)[C@H](O)[C@H](O)[C@H]3O)nn2)cc1 | 56% | 48% | 38% | 33.5% | 74% | Non-Toxic | 63% | <=61% | – | – | – |
| O=c1c(NCc2cn(CCO[C@@H]3O[C@H](CO)[C@H](O)[C@H](O)[C@H]3O)nn2)c(NCc2cn(CCO[C@@H]3O[C@H](CO)[C@H](O)[C@H](O)[C@H]3O)nn2)c1=O | – | – | 69% | 33% | – | Non-Toxic | – | – | 21% | 35% | 19% |
| CCC(=O)Nc1cc(C(=O)NCc2cn([C@@H]3O[C@H](CO)[C@H](O)[C@H](O)[C@H]3O)nn2)cc(C(=O)NCc2cn([C@@H]3O[C@H](CO)[C@H](O)[C@H](O)[C@H]3O)nn2)c1 | 65% | 36% | 59% | 42% | 74% | Non-Toxic | 56% | – | 31% | 42% | 22% |
| O=C1[C@@H]2[C@H](C(=O)N1Cc1cn([C@@H]3O[C@H](CO)[C@H](O)[C@H](O)[C@H]3O)nn1)[C@@H]1C=C[C@H]2C1 | – | – | 83% | 43% | – | – | – | – | 7% | 23% | – |
| O=C(NCc1cn([C@@H]2O[C@H](CO)[C@H](O)[C@H](O)[C@H]2O)nn1)[C@@H]1[C@H](C(=O)NCc2cn([C@@H]3O[C@H](CO)[C@H](O)[C@H](O)[C@H]3O)nn2)[C@@H]2C=C[C@H]1C2 | – | – | 61% | 65% | – | Non-Toxic | – | – | 34% | 45% | – |
| O=c1c(NCc2cn([C@@H]3O[C@H](CO)[C@H](O[C@@H]4O[C@H](CO)[C@H](O)[C@H](O)[C@H]4O)[C@H](O)[C@H]3O)nn2)c(NCc2cn([C@@H]3O[C@H](CO)[C@H](O[C@@H]4O[C@H](CO)[C@H](O)[C@H](O)[C@H]4O)[C@H](O)[C@H]3O)nn2)c1=O | – | – | 64% | 34% | – | – | – | – | 25% | 39% | 15% |
| O=c1c(NCc2cn([C@@H]3O[C@H](CO)[C@H](O)[C@H](O)[C@H]3O)nn2)c(NCc2cn([C@@H]3O[C@H](CO)[C@H](O)[C@H](O)[C@H]3O)nn2)c1=O | – | – | 83% | 27% | – | Non-Toxic | – | – | – | – | 12% |
| O=C(NCc1cn([C@@H]2O[C@H](CO)[C@H](O)[C@H](O)[C@H]2O)nn1)[C@H]1[C@H](C(=O)NCc2cn([C@@H]3O[C@H](CO)[C@H](O)[C@H](O)[C@H]3O)nn2)[C@H]2C=C[C@@H]1C2 | – | – | 62% | 46% | – | – | – | – | 7% | 23% | – |
